Reference: ChEMBL document CHEMBL2380298, “Synthesis and antimicrobial activity of novel amphiphilic aromatic amino alcohols” (2013)

Columns and labels:
Format in all cases: functional
[1] = test system: Staphylococcus aureus; assay: Bactericidal activity against Staphylococcus aureus ATCC 29213 after 24 hrs; conditions: ATCC 29213, 24 h
How it was run: (§1)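 Bactericidal concentration: 0.1 ml from wells at the MIC dilution and the dilutions on either side was streaked onto tryptic soy agar and incubated 24 h. It was taken as the lowest drug concentration giving no growth (100% killing).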

[2] = test system: Staphylococcus aureus; assay: Antimicrobial activity against methicillin-resistant Staphylococcus aureus clinical isolate by broth dilution method; conditions: for MIC50 / MIC90: Staphylococcus aureus
[3] = test system: Staphylococcus aureus; assay: Antimicrobial activity against methicillin-resistant Staphylococcus aureus clinical isolate 231 by broth dilution method
[4] = test system: Staphylococcus aureus; assay: Bactericidal activity against methicillin-resistant Staphylococcus aureus clinical isolate 237 after 24 hrs; conditions: isolate 237, 24 h; how it was run: as §1
[5] = test system: Staphylococcus aureus; assay: Bactericidal activity against methicillin-resistant Staphylococcus aureus clinical isolate 255 after 24 hrs; conditions: isolate 255, 24 h; how it was run: as §1
[6] = test system: Staphylococcus aureus; assay: Antimicrobial activity against methicillin-resistant Staphylococcus aureus clinical isolate 264 by broth dilution method
[7] = test system: Staphylococcus aureus; assay: Antimicrobial activity against methicillin-resistant Staphylococcus aureus clinical isolate 255 by broth dilution method
[8] = test system: Candida parapsilosis; assay: Antimicrobial activity against Candida parapsilosis ATCC 90030 by broth dilution method; conditions: Lodderomyces parapsilosis
[9] = test system: Staphylococcus aureus; assay: Antimicrobial activity against methicillin-resistant Staphylococcus aureus clinical isolate 257 by broth dilution method
[10] = test system: Staphylococcus aureus; assay: Antimicrobial activity against methicillin-resistant Staphylococcus aureus clinical isolate 259 by broth dilution method
[11] = test system: Staphylococcus aureus; assay: Antimicrobial activity against methicillin-resistant Staphylococcus aureus clinical isolate 176 by broth dilution method
[12] = test system: Escherichia coli; assay: Antimicrobial activity against Escherichia coli ATCC 11229 by broth dilution method; conditions: Escherichia coli, ATCC 11229
[13] = test system: Staphylococcus aureus; assay: Bactericidal activity against methicillin-resistant Staphylococcus aureus clinical isolate 232 after 24 hrs; conditions: isolate 232, 24 h; how it was run: as §1
[14] = test system: Staphylococcus epidermidis; assay: Antimicrobial activity against Staphylococcus epidermidis ATCC 12228 by broth dilution method; conditions: for MIC: Staphylococcus epidermidis, ATCC 12228
[15] = test system: Staphylococcus aureus; assay: Bactericidal activity against methicillin-resistant Staphylococcus aureus clinical isolate 176 after 24 hrs; conditions: isolate 176, 24 h; how it was run: as §1
[16] = test system: Staphylococcus aureus; assay: Antimicrobial activity against methicillin-resistant Staphylococcus aureus clinical isolate 260 by broth dilution method
[17] = test system: Pseudomonas aeruginosa; assay: Antimicrobial activity against Pseudomonas aeruginosa ATCC 27853 by broth dilution method
[18] = test system: Staphylococcus aureus; assay: Antimicrobial activity against methicillin-resistant Staphylococcus aureus clinical isolate 195 by broth dilution method
[19] = test system: Staphylococcus aureus; assay: Antimicrobial activity against methicillin-resistant Staphylococcus aureus clinical isolate 218 by broth dilution method
[20] = test system: Staphylococcus aureus; assay: Antimicrobial activity against methicillin-resistant Staphylococcus aureus clinical isolate 225 by broth dilution method
[21] = test system: Staphylococcus aureus; assay: Antimicrobial activity against methicillin-resistant Staphylococcus aureus clinical isolate 238 by broth dilution method
[22] = test system: Staphylococcus aureus; assay: Antimicrobial activity against methicillin-resistant Staphylococcus aureus clinical isolate 207 by broth dilution method
[23] = test system: Staphylococcus aureus; assay: Bactericidal activity against methicillin-resistant Staphylococcus aureus clinical isolate 236 after 24 hrs; conditions: isolate 236, 24 h; how it was run: as §1
[24] = test system: Candida tropicalis; assay: Antimicrobial activity against Candida tropicalis ATCC 750 by broth dilution method
[25] = test system: Staphylococcus aureus; assay: Antimicrobial activity against methicillin-resistant Staphylococcus aureus clinical isolate 178 by broth dilution method
[26] = test system: Staphylococcus aureus; assay: Bactericidal activity against methicillin-resistant Staphylococcus aureus clinical isolate 260 after 24 hrs; conditions: isolate 260, 24 h; how it was run: as §1
[27] = test system: Staphylococcus aureus; assay: Bactericidal activity against methicillin-resistant Staphylococcus aureus clinical isolate 264 after 24 hrs; conditions: isolate 264, 24 h; how it was run: as §1
[28] = test system: Staphylococcus aureus; assay: Antimicrobial activity against methicillin-resistant Staphylococcus aureus clinical isolate 205 by broth dilution method
[29] = test system: Staphylococcus aureus; assay: Bactericidal activity against methicillin-resistant Staphylococcus aureus clinical isolate 235 after 24 hrs; conditions: isolate 235, 24 h; how it was run: as §1
[30] = test system: Staphylococcus epidermidis; assay: Bactericidal activity against Staphylococcus epidermidis ATCC 12228 after 24 hrs; conditions: ATCC 12228, 24 h
How it was run: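 MBC: after MIC determination, 0.1 ml from the MIC well and from two dilutions either side streaked on tryptic soy agar, incubated 24 h; MBC taken as lowest concentration giving no growth (100% kill).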

[31] = test system: Staphylococcus aureus; assay: Antimicrobial activity against methicillin-resistant Staphylococcus aureus clinical isolate 212 by broth dilution method
[32] = test system: Candida albicans; assay: Antimicrobial activity against Candida albicans ATCC 22019 by broth dilution method
[33] = test system: Staphylococcus aureus; assay: Bactericidal activity against methicillin-resistant Staphylococcus aureus clinical isolate 259 after 24 hrs; conditions: isolate 259, 24 h; how it was run: as §1
[34] = test system: Staphylococcus aureus; assay: Antimicrobial activity against methicillin-resistant Staphylococcus aureus clinical isolate 235 by broth dilution method
[35] = test system: Staphylococcus aureus; assay: Bactericidal activity against methicillin-resistant Staphylococcus aureus clinical isolate 257 after 24 hrs; conditions: isolate 257, 24 h; how it was run: as §1
[36] = test system: Staphylococcus aureus; assay: Antimicrobial activity against methicillin-resistant Staphylococcus aureus clinical isolate 227 by broth dilution method
[37] = test system: Staphylococcus aureus; assay: Antimicrobial activity against methicillin-resistant Staphylococcus aureus clinical isolate 237 by broth dilution method
[38] = test system: Staphylococcus aureus; assay: Antimicrobial activity against methicillin-resistant Staphylococcus aureus clinical isolate 232 by broth dilution method
[39] = test system: Staphylococcus aureus; assay: Bactericidal activity against methicillin-resistant Staphylococcus aureus clinical isolate 238 after 24 hrs; conditions: isolate 238, 24 h; how it was run: as §1
[40] = test system: Staphylococcus aureus; assay: Antimicrobial activity against methicillin-resistant Staphylococcus aureus clinical isolate 215 by broth dilution method
[41] = test system: Staphylococcus aureus; assay: Antimicrobial activity against Staphylococcus aureus ATCC 29213 by broth dilution method; conditions: Staphylococcus aureus, ATCC 29213
[42] = test system: Staphylococcus aureus; assay: Antimicrobial activity against methicillin-resistant Staphylococcus aureus clinical isolate 236 by broth dilution method
[43] = test system: Staphylococcus aureus; assay: Bactericidal activity against methicillin-resistant Staphylococcus aureus clinical isolate 231 after 24 hrs; conditions: isolate 231, 24 h; how it was run: as §1
[44] = test system: Staphylococcus aureus; assay: Bactericidal activity against methicillin-resistant Staphylococcus aureus clinical isolate 212 after 24 hrs; conditions: isolate 212, 24 h; how it was run: as §1
[45] = test system: Nakaseomyces glabratus; assay: Antimicrobial activity against Candida glabrata ATCC 18804 by broth dilution method

With `CCCCCCCCCCCCOc1ccc(CNC(CO)(CO)CO)cc1.Cl` the MBC [1] was 8 µg/mL, the “-logMIC” value [2] was 4.842 and the MIC50 [2] was 4 µg/mL. The MIC90 [2] was 8 µg/mL, the MIC [3] was 4 µg/mL and the MBC [4] was 4 µg/mL. It also gave an MBC [5] of 16 µg/mL, an MIC [6] of 4 µg/mL and an MIC [7] of 4 µg/mL. For the same molecule, the MIC [8] was 4 µg/mL, the MIC [9] was 16 µg/mL and the MIC [10] was 4 µg/mL. For the same molecule, the MIC [11] was 8 µg/mL, the MIC [12] was > 256 µg/mL and the MBC [13] was 16 µg/mL. For the same molecule, the “-logMIC” value [14] was 4.73, the MIC [14] was 8 µg/mL and the MBC [15] was 128 µg/mL. For the same molecule, the MIC [16] was 4 µg/mL, the MIC [17] was > 256 µg/mL and the MIC [18] was 8 µg/mL. The MIC [19] was 4 µg/mL, the MIC [20] was 8 µg/mL and the MIC [21] was 4 µg/mL. For the same molecule, the MIC [22] was 4 µg/mL, the MBC [23] was 8 µg/mL and the MIC [24] was 8 µg/mL. For the same molecule, the MIC [25] was 8 µg/mL, the MBC [26] was 4 µg/mL and the MBC [27] was 8 µg/mL. It also gave an MIC [28] of 8 µg/mL, an MBC [29] of 32 µg/mL and an MBC [30] of 8 µg/mL. The MIC [31] was 8 µg/mL, the MIC [32] was 4 µg/mL and the MBC [33] was 16 µg/mL. For the same molecule, the MIC [34] was 4 µg/mL, the MBC [35] was 16 µg/mL and the MIC [36] was 4 µg/mL. For the same molecule, the MIC [37] was 4 µg/mL, the MIC [38] was 8 µg/mL and the MBC [39] was 4 µg/mL. For the same molecule, the MIC [40] was 8 µg/mL, the MIC [41] was 8 µg/mL and the MIC [42] was 4 µg/mL. The MBC [43] was 4 µg/mL, the MBC [44] was 128 µg/mL and the MIC [45] was 2 µg/mL.

`CCCCCCCCCCCCCCOc1ccc(CNC(CO)(CO)CO)cc1.Cl` was tested, and the MBC [1] was 16 µg/mL, the “-logMIC” value [2] was 5.03 and the MIC50 [2] was 8 µg/mL. For the same molecule, the MIC90 [2] was > 1020 µg/mL, the MIC [3] was 2 µg/mL and the MBC [4] was 4 µg/mL. It also gave an MBC [5] of 16 µg/mL, an MIC [6] of 16 µg/mL and an MIC [7] of 8 µg/mL. It also gave an MIC [8] of 8 µg/mL, an MIC [9] of 2 µg/mL and an MIC [10] of 2 µg/mL. For the same molecule, the MIC [11] was 16 µg/mL, the MIC [12] was > 256 µg/mL and the MBC [13] was 8 µg/mL. For the same molecule, the “-logMIC” value [14] was 5.36, the MIC [14] was 2 µg/mL and the MIC [16] was 2 µg/mL. For the same molecule, the MIC [17] was > 256 µg/mL, the MIC [18] was 16 µg/mL and the MIC [19] was 8 µg/mL. The MIC [20] was > 1020 µg/mL, the MIC [21] was 4 µg/mL and the MIC [22] was > 1020 µg/mL. For the same molecule, the MBC [23] was 8 µg/mL, the MIC [24] was 32 µg/mL and the MIC [25] was 8 µg/mL. For the same molecule, the MBC [26] was 8 µg/mL, the MBC [27] was 64 µg/mL and the MIC [28] was 16 µg/mL. The MBC [29] was 8 µg/mL, the MBC [30] was 512 µg/mL and the MIC [31] was > 1020 µg/mL. It also gave an MIC [32] of 16 µg/mL, an MBC [33] of 2 µg/mL and an MIC [34] of 4 µg/mL. The MBC [35] was 8 µg/mL, the MIC [36] was > 1020 µg/mL and the MIC [37] was 4 µg/mL. For the same molecule, the MIC [38] was 8 µg/mL, the MBC [39] was 4 µg/mL and the MIC [40] was > 1020 µg/mL. The MIC [41] was 2 µg/mL, the MIC [42] was 8 µg/mL and the MBC [43] was 4 µg/mL. For the same molecule, the MIC [45] was 8 µg/mL.
